Assay results published in ChEMBL document CHEMBL1221219, “Selective blockade of 2-arachidonoylglycerol hydrolysis produces cannabinoid behavioral effects” (Nat Chem Biol, 2009).
Active and inactive are the calls of the source.

Assays:
Mus musculus [1] = assay: Inhibition of FAAH in C57B1/6J mouse brain membrane at 16 mg/kg, ip after 4 hrs by competitive activity-based protein profiling method relative to control; assay type: functional; design: scale not given: the % may be the effect or the level left; conditions: route intraperitoneal
Outline: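 Male C57Bl/6J mice (6-8 weeks, 20-26 g) given inhibitor i.p. in 4:1 v/v PEG300:Tween80 at 4 ul g^-1 (4-40 mg kg^-1); vehicle controls. Brain membrane proteomes (1 mg ml^-1 in PBS) labelled with FP-rhodamine (2 μM) for 30 min at room temperature. Readout by SDS-PAGE and in-gel fluorescence scanning, compared with vehicle.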

Mus musculus [2] = assay: Inhibition of AChE in C57B1/6J mouse brain membrane at 16 mg/kg, ip after 4 hrs by competitive activity-based protein profiling-MudPIT method; assay type: functional, organism-based; design: dose 16 mg/kg
Outline: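 Mice were dosed 16 mg kg^-1 i.p. or vehicle and killed at 4 h. Brain membrane proteomes were labelled with FP-biotin, avidin-enriched, trypsin-digested on bead, analysed by multidimensional LC-MS and identified by SEQUEST.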

Mus musculus [3] = assay: Inhibition of FAM108A1 in C57B1/6J mouse brain membrane at 16 mg/kg, ip after 4 hrs by competitive activity-based protein profiling-MudPIT method; assay type: functional, organism-based; design: dose 16 mg/kg
Outline: (§1)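 After i.p. dosing in 4:1 PEG300:Tween80, male C57Bl/6J mice were killed at 4 h. Brain membrane proteomes from treated and vehicle mice were labelled with FP-biotin. Labelled proteins were enriched on avidin, digested on-bead with trypsin and analysed by multidimensional LC-MS. Proteins were identified by SEQUEST, and dosed samples were compared with vehicle.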

Mus musculus [4] = assay: Inhibition of PRCP in C57B1/6J mouse brain membrane at 16 mg/kg, ip after 4 hrs by competitive activity-based protein profiling-MudPIT method; assay type: functional, organism-based; design: dose 16 mg/kg; outline: as §1
Mus musculus [5] = assay: Inhibition of NTE-like in C57B1/6J mouse brain membrane at 16 mg/kg, ip after 4 hrs by competitive activity-based protein profiling-MudPIT method; assay type: functional, organism-based; design: dose 16 mg/kg; outline: as §1
Mus musculus [6] = assay: Decrease in arachidonic acid levels in intraperitoneally dosed C57B1/6J mouse brain after 4 hrs by LC-MS; assay type: functional, organism-based
Outline: (§2)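 Male C57Bl/6J mice given 4, 8, 16 or 40 mg kg^-1 i.p. in 4:1 PEG300:Tween80 at 4 μl g^-1, or vehicle, and killed after 4 h. Whole-brain lipids were quantified by LC-MS.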

Mus musculus [7] = assay: Change in monopalmitoylglycerol levels in intraperitoneally dosed C57B1/6J mouse brain by LC-MS; assay type: functional, organism-based; outline: as §2
Mus musculus [8] = assay: Change in anandamide level in C57B1/6J mouse brain at 16 mg/kg, ip by LC-MS; assay type: functional, organism-based; design: dose 16 mg/kg
Outline: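 Mice received 16 mg kg^-1 i.p. in 4:1 PEG300:Tween80 and were killed at 0.5, 1, 2, 4, 8 and 24 h. Brain lipids, including N-acylethanolamines, MAGs, free fatty acids and arachidonic acid, were measured by LC-MS.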

Mus musculus [9] = assay: Antinociceptive activity against C57B1/6J mouse at assessed as latency in reaction time required for thermal stimulus-induced tail flicking at 16 mg/kg, ip after 2 hrs; assay type: functional, organism-based; design: dose 16 mg/kg
Outline: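 Tail immersion assay of thermal pain in male C57Bl/6J mice, 6-8 weeks. Dose 16 mg kg^-1 i.p. in 4:1 v/v PEG300:Tween80 at 4 μl g^-1, with vehicle controls.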

Mus musculus [10] = assay: Antinociceptive activity against formalin-induced pain in C57B1/6J mouse assessed as paw lifting or licking during early phase (0 to 10 mins) at 40 m/kg, po administered 2 hrs before formalin challenge; assay type: functional, organism-based
Mus musculus [11] = assay: Inhibition of FAAH in orally dosed C57B1/6J mouse brain membrane after 4 hrs; assay type: functional, organism-based
Outline: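 Oral dosing used male C57Bl/6J mice (6-8 weeks) given inhibitor in PEG300 vehicle at 4 ul g^-1, handled as for i.p. dosing. Brains were taken 4 h later for analysis of brain membrane hydrolase activity.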

[12] = target: T1, Monoacylglycerol lipase ABHD6 (Mus musculus) (UniProt Q8R2Y0); assay: Inhibition of ABHD6 in C57B1/6J mouse brain membrane at 10 uM after 30 mins by competitive activity-based protein profiling method; assay type: cell membranes
T1 sequence (whole entry): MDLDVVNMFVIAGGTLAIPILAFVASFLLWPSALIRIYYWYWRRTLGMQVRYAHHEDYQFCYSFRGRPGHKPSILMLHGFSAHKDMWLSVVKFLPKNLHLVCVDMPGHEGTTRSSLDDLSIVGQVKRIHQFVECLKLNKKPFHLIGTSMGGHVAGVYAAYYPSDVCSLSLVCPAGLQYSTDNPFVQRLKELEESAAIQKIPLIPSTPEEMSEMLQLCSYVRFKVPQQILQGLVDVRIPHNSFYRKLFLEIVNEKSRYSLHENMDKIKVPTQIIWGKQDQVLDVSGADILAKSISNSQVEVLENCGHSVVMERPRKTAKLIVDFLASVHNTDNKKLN
Outline: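 Mouse brain membrane proteome at 1 mg ml^-1 in PBS was preincubated with inhibitor (1 nM-10 μM) for 30 min at 37°C. FP-rhodamine was then added at 2 μM final for 30 min at room temperature, followed by SDS-PAGE and in-gel fluorescence scanning.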

O=C(Oc1ccc([N+](=O)[O-])cc1)N1CCC(C(O)(c2ccc3c(c2)OCO3)c2ccc3c(c2)OCO3)CC1
inactive: inhibition (Mus musculus [2]) | inhibition (Mus musculus [3]) | inhibition (Mus musculus [4]) | inhibition (Mus musculus [5]) | Activity (Mus musculus [7]) | Activity (Mus musculus [8])
35%: Activity (Mus musculus [1])
active: Activity (Mus musculus [6]) | Activity (Mus musculus [9]) | Activity (Mus musculus [10]) | inhibition (Mus musculus [11]) | inhibition [12]
